From PubChem BioAssay
TAAR1 antagonist – antagonists of human TAAR1. Q96RJ0. CHO RD-HGA16 TAAR1, Fluo-8 calcium fluorescence, antagonist. inhibition, % at 3 µM. actives 1.5% (n = 360,000);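 active = inhibition above a per-plate cutoff, the mean inhibition of test compounds on that plate plus 3 SD, cut at about 49% in these data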;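 note: 0% = DMSO plus EC80 beta-PEA response and 100% = DMSO alone without agonist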
Target sequence (Q96RJ0 whole entry, looked up): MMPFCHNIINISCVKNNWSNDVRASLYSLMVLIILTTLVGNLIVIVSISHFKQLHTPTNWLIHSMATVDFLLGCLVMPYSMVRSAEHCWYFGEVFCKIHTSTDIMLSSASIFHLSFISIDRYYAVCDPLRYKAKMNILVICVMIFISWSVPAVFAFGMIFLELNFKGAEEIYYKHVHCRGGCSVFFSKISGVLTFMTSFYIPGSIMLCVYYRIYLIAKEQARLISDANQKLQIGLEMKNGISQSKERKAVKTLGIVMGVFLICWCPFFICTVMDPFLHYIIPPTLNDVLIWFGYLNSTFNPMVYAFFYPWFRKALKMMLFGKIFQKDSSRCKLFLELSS
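Test system: hTAAR1-expressing CHO RD-HGA16 cells, Gα16-coupled; Probe or stimulus: EC80 β-phenethylamine stimulus; Compound dosing: single nominal final test compound concentration of 3 µM; Timing: 140 s kinetic read after compound, 140 s after agonist; Signal: Fluo-8 calcium-sensitive fluorescence; Measure: % inhibition of agonist calcium response; Controls: DMSO and EC80 PEA controls.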
MPTP block – inhibitors of mitochondrial permeability transition pore; isolated mouse mitochondria, Ca2+ swelling absorbance, 30 min; AID 602449; inhibition, % at 10 µM; actives 1.4% (n = 360,000);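 active = inhibition of 50% or more, scaled per plate between neutral and stimulator controls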;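 note: 0% = DMSO wells given calcium and 100% = 1 mM EGTA wells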
DAGLB inhibitor – blocks human DAGLB lipase activity; Q8NCG7; HEK293T DAGLB membrane lysate, EnzChek fluorogenic substrate; inhibition, % at 5.17 µM; actives 0.059% (n = 340,000); in the data active = inhibition above about 34%;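 note: 0% = enzyme with vehicle and 100% = wells lacking enzyme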
GPR7 antag – antagonists of human GPR7 (neuropeptides B/W receptor 1). GPR7-expressing cells, fluorescence antagonist assay. actives 1.1% (n = 290,000). AID 1861. P48145. inhibition, % at 4.4 µM; in the data active = inhibition above about 16%, passing the limit was not always enough;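 note: cells stimulated with the agonist NPW; 0% = agonist with vehicle and 100% = vehicle without agonist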
Target sequence (P48145 whole entry, looked up): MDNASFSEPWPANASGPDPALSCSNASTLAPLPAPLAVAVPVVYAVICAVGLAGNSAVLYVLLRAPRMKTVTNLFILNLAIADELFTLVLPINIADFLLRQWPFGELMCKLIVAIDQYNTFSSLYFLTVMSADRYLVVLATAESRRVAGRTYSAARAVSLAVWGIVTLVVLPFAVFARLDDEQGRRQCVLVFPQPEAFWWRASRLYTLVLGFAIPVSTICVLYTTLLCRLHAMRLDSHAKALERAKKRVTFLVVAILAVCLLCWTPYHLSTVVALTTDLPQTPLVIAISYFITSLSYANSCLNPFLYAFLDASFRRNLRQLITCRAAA
TAAR1 agonist – human TAAR1 agonism; activation, % at 3 µM; AID 624467; Q96RJ0; CHO RD-HGA16 TAAR1, Fluo-8 calcium fluorescence; vehicle wells 0%, saturating PEA agonist 100%; actives 0.99% (n = 360,000);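 active = activation above the mean activation of all test compounds in the run plus 3 SD, cut at about 38% in these data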
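Signal – calcium-sensitive Fluo-8 signal, excitation 470-495, emission 515-575 nm · System – RD-HGA16 (CHO) cells co-expressing Gα16 and hTAAR1 · Incubation – 17-24 h seeding, 75 min 37 °C dye, 30 min RT · Compound dosing – 3 µM single concentration · Repeats – no replicates (n 1)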
Rh123 counter – mitochondrial membrane potential, counter-screen; shares compounds with MPTP block; isolated mitochondria, Rhodamine 123 fluorescence; inhibition, % at 10 µM; actives 78% (n = 5,000); in the data active = inhibition above about 22%;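 note: 0% = DMSO vehicle and 100% = positive control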
MPTP abs DR – dose response confirmation of mitochondrial permeability transition pore inhibitors; shares compounds with MPTP block; isolated mitochondria swelling, absorbance; IC50, µM; actives 58% (n = 780); AID 651561; in the data active = IC50 below about 20 µM
MPTP counter DR – active in counter-screen for permeability transition pore inhibitors. shares compounds with MPTP block. isolated mitochondria counterscreen, fluorescence read-out. IC50, µM. actives 49% (n = 780); in the data active = IC50 below about 80 µM
* hit, by the source's call; i = inactive; · = not tested or not shown. The list is not random: actives were taken first. Their share in the collection is about 4%.

SMILES | TAAR1 antagonist | MPTP block | DAGLB inhibitor | GPR7 antag | TAAR1 agonist | Rh123 counter | others
Oc1ccc(Cl)cc1-c1cc(C(F)(F)C(F)F)nc(-c2ccccc2)n1 | 3 | 90* | -3 | -2 | 12 | 10 | MPTP abs DR=8.1*;MPTP counter DR=<2.5*
CC1CCN(C(=O)c2[nH]cnc2C(=O)Nc2ccccc2F)CC1 | -5 | 0 | -1 | · | 4 | ·
CCc1cc2cc(C)cc(C)c2nc1SCC(=O)N1CCN(C(=O)c2ccco2)CC1 | -18 | 64* | -9 | -8 | 9 | 30*
CSc1cccc(NC(=O)/C=C/c2cccc(Cl)c2)c1 | 39 | 73* | -6 | -1 | 5 | 82*
Cc1ccc(C2=NC(=O)/C(=C/c3cc(O)c(O)c(Br)c3)S2)cc1 | 9 | 114* | 14 | -10 | 6 | 36*
Cc1cc(CNCCN(C)C)c(C)n1-c1cc(S(=O)(=O)N2CCOCC2)ccc1N1CCCC1 | -17 | -3 | 0 | · | 2 | ·
O=C(NCC(F)(F)F)C1C(=O)Nc2ccccc2C(=O)N1C1CCCC1 (stereo unspecified) | -7 | 0 | · | · | 4 | ·
CC1=CC(C)(C)N(C(=O)CCl)c2cc(C)ccc21 | -13 | -1 | -6 | 1 | 0 | ·
CCCCc1ccc(S(=O)(=O)NCCc2ccncc2)cc1 | -9 | 12 | -3 | -2 | 4 | ·
Cc1ccccc1C(=O)N[C@H](C(=O)N1CCC[C@H]1C(=O)NCCc1ccccc1Cl)C1CCCCC1 | 24 | · | · | · | 16 | ·
CC1=C(C(=O)N(C(C)C)C(C)C)CC(CC(=O)NCCN2CCOCC2)C(=O)N1Cc1ccc(C(C)(C)C)cc1 (stereo unspecified) | -13 | 1 | · | · | -1 | ·
Nc1[nH]c(C(=O)c2ccccc2)c(-c2ccc(Cl)c(F)c2)c1C(=O)c1c[nH]c2ccccc12 | -2 | · | · | · | 0 | ·
CC(C)Sc1cc(N2CCOCC2)nc(-c2ccccc2)n1 | -25 | 50* | -14 | -10 | 6 | -9 | MPTP abs DR=>100;MPTP counter DR=77*
CCCCN1C(=O)C(CC(=O)NCc2cccc3ccccc23)CC(C(=O)N(C(C)C)C(C)C)=C1C (stereo unspecified) | -10 | 0 | · | · | -3 | ·
CCN(CC)S(=O)(=O)c1ccc(S(=O)(=O)Nc2ccc3c(c2)oc2ccccc23)cc1 | 12 | 60* | -4 | -3 | 9 | 84*
COc1ccccc1N(Cc1ccccc1)S(=O)(=O)c1cccc(C(=O)NC2CC(C)(C)NC(C)(C)C2)c1 | -18 | 84* | 3 | · | 5 | -18 | MPTP abs DR=7.6*;MPTP counter DR=>80
COCCN(CCOC)C(=O)[C@H](CCc1ccccc1)NC(=O)[C@H]1O[C@@H](n2cnc3c(N)ncnc32)[C@H](O)[C@@H]1O | -7 | · | · | · | 0 | ·
O=C(Nc1nc(=S)ss1)c1ccc(Cl)cc1Cl | 0 | 88* | 1 | 1 | 16 | 64*
O=C(Nc1ccc(C(F)(F)F)cc1)c1ccc2nc[nH]c2c1 | 16 | 80* | 0 | -9 | 7 | 93*
CO/N=C/C(C#N)c1ncc(C(F)(F)F)cc1Cl (stereo unspecified) | · | 99* | 6 | -11 | · | 92*
COc1ccc(C2CC(=O)C(c3ccc(C(F)(F)F)cc3)=CN2Cc2ccccc2)cc1 (stereo unspecified) | -37 | · | · | · | 2 | ·
OC(c1ccco1)c1nc(-c2ccc(F)c(Cl)c2)cs1 (stereo unspecified) | -5 | 3 | · | · | -1 | ·
COC(=O)c1ccc(NC(=O)Nc2ccc(F)cc2)cc1 | 10 | 64* | -3 | 8 | 34 | 96*
COc1cc2c(cc1OC)C(c1ccccc1[N+](=O)[O-])=NCC2 | -26 | 0 | · | · | 1 | ·
Cc1cc(C)c(S(=O)(=O)NCc2ccncc2)c(C)c1 | 4 | 87* | -2 | 5 | 10 | 72*
SMILES | TAAR1 antagonist | MPTP block | DAGLB inhibitor | GPR7 antag | TAAR1 agonist | Rh123 counter | others
COc1ccccc1OCC(=O)NNC(=O)C1CCN(c2ncnc3sc(C)c(C)c23)CC1 | 44 | -1 | 3 | · | 9 | ·
O=S1(=O)C=C(Sc2ccc(Cl)cc2)c2ccccc2C1Cc1ccc(F)cc1 (stereo unspecified) | 7 | · | · | · | 0 | ·
CC(C)(C)OC(=O)N1CCN(C(c2ccnc3ccccc23)c2nnnn2-c2ccc3c(c2)OCCO3)CC1 (stereo unspecified) | 10 | -1 | · | · | 1 | ·
CCOC(=O)c1ccc(-c2c(C(=O)OCC)oc3cc(O)c(CC)cc3c2=O)o1 | 46 | 82* | -5 | -16 | 11 | 86*
c1coc(CNc2nc3nonc3nc2NCc2ccco2)c1 | 10 | 96* | 2 | -9 | 18 | 95*
COc1ccc(-c2sc3ccccc3c2C#Cc2cncn2C)cc1 | 8 | 1 | -4 | · | 1 | ·
CCN1C(=O)CS/C1=N\S(=O)(=O)c1ccc(Cl)cc1 | -16 | -1 | 0 | -7 | 3 | ·
O=C(CNCc1ccccc1)Nc1ccc(Oc2ccccc2)cc1 | -7 | 66* | · | 12 | 5 | -11 | MPTP abs DR=i;MPTP counter DR=43*
CCN(CC)S(=O)(=O)c1ccc(C)c(NC(=O)CNc2cccc(S(=O)(=O)N3CCCC3)c2)c1 | -3 | 1 | -2 | · | 3 | ·
O=C(NNC(=S)Nc1ccc(Cl)cc1Cl)c1ccc(N2CCOCC2)c([N+](=O)[O-])c1 | -2 | 98* | 17 | -7 | 0 | 63*
Fc1cccc2sc(Nc3nnc(-c4ccccc4)o3)nc12 | 0 | 76* | 17 | -5 | 6 | 76*
COc1ccc(N=c2cc(-c3ccc(O)cc3)oc3ccccc23)cc1 | -5 | 68* | 3 | -9 | 6 | 73*
C[C@@H]1ON(C)[C@H]2C[C@H]3c4[nH]c5cccc(Br)c5c4CCN3C(=O)[C@@H]12 | 5 | · | · | · | 11 | ·
CCOC(=O)[C@@H]1CSCCS(=O)(=O)N1Cc1ccc(C(F)(F)F)cc1 | 7 | · | · | · | -1 | ·
COc1cc(CN2CC(=O)N(c3cccc(Cl)c3C)C2=S)cc(OC)c1OC | 17 | 4 | 2 | 0 | 11 | ·
COc1cc(NC(=S)Nc2ccc(Br)cc2Cl)c(OC)cc1Cl | 15 | 90* | 1 | 5 | 0 | 89*
O=C(Nc1cccs1)Nc1ccc(Br)cc1F | 39 | 82* | -1 | 9 | 10 | 80*
COc1cccc(CNC(=O)[C@@H]2CCCN2C(=O)[C@H]2CCCCN2C(=O)c2c(F)cccc2F)c1 | -5 | 0 | · | · | 3 | ·
COc1ccc(CCNC(=O)c2cc3cc(Cl)ccc3nc2N)cc1OC | · | 0 | · | · | · | ·
COc1ccc(N2CCN(C(=O)c3cc4c(-c5cccc(OC)c5)nn(C)c4s3)CC2)cc1 | 8 | 0 | 1 | -6 | 5 | ·
